From article PMC5114172 (Journal of applied toxicology : JAT, 2016)

What was measured:
monocyte-depleted PBMCs = test: IL-1β secretion assay; assay type: cell-based, human; settings: MD-PBMCs; for fold increase in IL-1β secretion: third common donor (F152), 24 h
How it was run: (§1)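 NK cells, MD-PBMCs, PBMCs or granulocytes (1.5 million/mL) or PBMC+granulocytes (0.75 million/mL each), per donor, exposed 24 h, 48 h or 6 days to 0.05–5 μM test compound diluted from DMSO stock, with DMSO controls. Supernatants kept at −70 °C. IL-1β by sandwich ELISA: HRP detection antibody, acid-stopped substrate, A450 against standards. Detection limit 3 pg/mL; triplicates; ANOVA then t test versus control, p<0.05.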

PBMCs plus Granulocytes = test: IL-1β secretion assay; assay type: cell-based, human; settings: for Interleukin 1 beta secreted: PBMCs plus Granulocytes
How it was run: as §1

SMILES: CCC[CH2][Sn][CH2]CCC [DBT, Dibutyltin]
- Interleukin 1 beta secreted (monocyte-depleted PBMCs; donor F166, 48 h, 0.5 μM DBT): 924 ± 101 pg/mL
- Interleukin 1 beta secreted (monocyte-depleted PBMCs; donor F166, 48 h, 1 μM DBT): 1075 ± 230 pg/mL
- Interleukin 1 beta secreted (monocyte-depleted PBMCs; donor F166, 48 h, 2.5 μM DBT): 1981 ± 3260 pg/mL
- Interleukin 1 beta secreted (monocyte-depleted PBMCs; donor F166, 6 day, 0.05 μM DBT): 6655 ± 930 pg/mL
- Interleukin 1 beta secreted (monocyte-depleted PBMCs; donor F166, 6 day, 0.1 μM DBT): 4959 ± 11 pg/mL
- Interleukin 1 beta secreted (monocyte-depleted PBMCs; donor F166, 6 day, 0.25 μM DBT): 2424 ± 95 pg/mL
- Interleukin 1 beta secreted (monocyte-depleted PBMCs; donor F166, 6 day, 0.5 μM DBT): 2118 ± 698 pg/mL
- fold increase in IL-1β secretion (monocyte-depleted PBMCs; 50 nM DBT): 2.1 fold
- fold increase in IL-1β secretion (monocyte-depleted PBMCs; 100 nM DBT): 1.4 fold
- Interleukin 1 beta secreted (PBMCs plus Granulocytes; donor F148, 24 h, 0.05 μM DBT): 4217 ± 397 pg/mL
- Interleukin 1 beta secreted (PBMCs plus Granulocytes; donor F148, 24 h, 0.1 μM DBT): 3060 ± 191 pg/mL
- Interleukin 1 beta secreted (PBMCs plus Granulocytes; donor F148, 24 h, 0.25 μM DBT): 3344 ± 212 pg/mL
- Interleukin 1 beta secreted (PBMCs plus Granulocytes; donor F148, 24 h, 0.5 μM DBT): 7275 ± 2061 pg/mL
- Interleukin 1 beta secreted (PBMCs plus Granulocytes; donor F148, 24 h, 1 μM DBT): 2011 ± 148 pg/mL
- Interleukin 1 beta secreted (PBMCs plus Granulocytes; donor F148, 24 h, 2.5 μM DBT): 736 ± 552 pg/mL
- Interleukin 1 beta secreted (PBMCs plus Granulocytes; donor F148, 24 h, 5 μM DBT): 197 ± 78 pg/mL
- Interleukin 1 beta secreted (PBMCs plus Granulocytes; donor F148, 48 h, 0.05 μM DBT): 646 ± 25 pg/mL
- Interleukin 1 beta secreted (PBMCs plus Granulocytes; donor F148, 48 h, 0.1 μM DBT): 864 ± 11 pg/mL
- Interleukin 1 beta secreted (PBMCs plus Granulocytes; donor F148, 48 h, 0.25 μM DBT): 1017 ± 76 pg/mL
- Interleukin 1 beta secreted (PBMCs plus Granulocytes; donor F148, 48 h, 0.5 μM DBT): 1191 ± 200 pg/mL
- Interleukin 1 beta secreted (PBMCs plus Granulocytes; donor F148, 48 h, 1 μM DBT): 491 ± 26 pg/mL
- Interleukin 1 beta secreted (PBMCs plus Granulocytes; donor F148, 6 day, 0.5 μM DBT): 3 ± 1 pg/mL
- Interleukin 1 beta secreted (PBMCs plus Granulocytes; donor F154, 24 h, 0.05 μM DBT): 1364 ± 181 pg/mL
- Interleukin 1 beta secreted (PBMCs plus Granulocytes; donor F154, 24 h, 0.1 μM DBT): 1059 ± 141 pg/mL
- Interleukin 1 beta secreted (PBMCs plus Granulocytes; donor F154, 24 h, 0.25 μM DBT): 835 ± 38 pg/mL
- Interleukin 1 beta secreted (PBMCs plus Granulocytes; donor F154, 24 h, 0.5 μM DBT): 538 ± 33 pg/mL
- Interleukin 1 beta secreted (PBMCs plus Granulocytes; donor F154, 24 h, 1 μM DBT): 386 ± 157 pg/mL
- Interleukin 1 beta secreted (PBMCs plus Granulocytes; donor F154, 48 h, 0.05 μM DBT): 358 ± 88 pg/mL
- Interleukin 1 beta secreted (PBMCs plus Granulocytes; donor F154, 48 h, 0.1 μM DBT): 346 ± 40 pg/mL
- Interleukin 1 beta secreted (PBMCs plus Granulocytes; donor F154, 48 h, 0.25 μM DBT): 372 ± 47 pg/mL
- Interleukin 1 beta secreted (PBMCs plus Granulocytes; donor F154, 48 h, 0.5 μM DBT): 372 ± 24 pg/mL
- Interleukin 1 beta secreted (PBMCs plus Granulocytes; donor F154, 48 h, 1 μM DBT): 322 ± 11 pg/mL
- Interleukin 1 beta secreted (PBMCs plus Granulocytes; donor F154, 48 h, 2.5 μM DBT): 321 ± 35 pg/mL
- Interleukin 1 beta secreted (PBMCs plus Granulocytes; donor F154, 48 h, 5 μM DBT): 321 ± 20 pg/mL
- Interleukin 1 beta secreted (PBMCs plus Granulocytes; donor F154, 6 day, 0.05 μM DBT): 65 ± 34 pg/mL
- Interleukin 1 beta secreted (PBMCs plus Granulocytes; donor F154, 6 day, 0.1 μM DBT): 31 ± 16 pg/mL
- Interleukin 1 beta secreted (PBMCs plus Granulocytes; donor F154, 6 day, 0.25 μM DBT): 8 ± 1 pg/mL
- Interleukin 1 beta secreted (PBMCs plus Granulocytes; donor F154, 6 day, 0.5 μM DBT): 11 ± 0 pg/mL
- Interleukin 1 beta secreted (PBMCs plus Granulocytes; donor F154, 6 day, 1 μM DBT): 10 ± 0 pg/mL
- Interleukin 1 beta secreted (PBMCs plus Granulocytes; donor F154, 6 day, 2.5 μM DBT): 3 ± 0 pg/mL
- Interleukin 1 beta secreted (PBMCs plus Granulocytes; donor F159, 24 h, 0.05 μM DBT): 438 ± 18 pg/mL
- Interleukin 1 beta secreted (PBMCs plus Granulocytes; donor F159, 24 h, 0.1 μM DBT): 375 ± 28 pg/mL
- Interleukin 1 beta secreted (PBMCs plus Granulocytes; donor F159, 24 h, 0.25 μM DBT): 648 ± 18 pg/mL
- Interleukin 1 beta secreted (PBMCs plus Granulocytes; donor F159, 24 h, 0.5 μM DBT): 620 ± 40 pg/mL
- Interleukin 1 beta secreted (PBMCs plus Granulocytes; donor F159, 24 h, 1 μM DBT): 617 ± 74 pg/mL
- Interleukin 1 beta secreted (PBMCs plus Granulocytes; donor F159, 24 h, 2.5 μM DBT): 87 ± 12 pg/mL
- Interleukin 1 beta secreted (PBMCs plus Granulocytes; donor F159, 48 h, 0.05 μM DBT): 109 ± 93 pg/mL
- Interleukin 1 beta secreted (PBMCs plus Granulocytes; donor F159, 48 h, 0.1 μM DBT): 48 ± 8 pg/mL
- Interleukin 1 beta secreted (PBMCs plus Granulocytes; donor F159, 48 h, 0.25 μM DBT): 141 ± 16 pg/mL
- Interleukin 1 beta secreted (PBMCs plus Granulocytes; donor F159, 48 h, 0.5 μM DBT): 226 ± 16 pg/mL
- Interleukin 1 beta secreted (PBMCs plus Granulocytes; donor F159, 48 h, 1 μM DBT): 311 ± 39 pg/mL
- Interleukin 1 beta secreted (PBMCs plus Granulocytes; donor F159, 48 h, 2.5 μM DBT): 505 ± 54 pg/mL
- Interleukin 1 beta secreted (PBMCs plus Granulocytes; donor F159, 48 h, 5 μM DBT): 192 ± 15 pg/mL
- Interleukin 1 beta secreted (PBMCs plus Granulocytes; donor F159, 6 day, 0.05 μM DBT): 3 ± 2 pg/mL
- Interleukin 1 beta secreted (PBMCs plus Granulocytes; donor F159, 6 day, 0.1 μM DBT): 3 ± 2 pg/mL
- Interleukin 1 beta secreted (PBMCs plus Granulocytes; donor F159, 6 day, 0.5 μM DBT): 5 ± 1 pg/mL
- Interleukin 1 beta secreted (PBMCs plus Granulocytes; donor F159, 6 day, 1 μM DBT): 5 ± 1 pg/mL
- Interleukin 1 beta secreted (PBMCs plus Granulocytes; donor F159, 6 day, 2.5 μM DBT): 7 ± 1 pg/mL
- Interleukin 1 beta secreted (PBMCs plus Granulocytes; donor F173, 24 h, 0.05 μM DBT): 150 ± 26 pg/mL
- Interleukin 1 beta secreted (PBMCs plus Granulocytes; donor F173, 24 h, 0.1 μM DBT): 168 ± 34 pg/mL
- Interleukin 1 beta secreted (PBMCs plus Granulocytes; donor F173, 24 h, 0.25 μM DBT): 146 ± 12 pg/mL
- Interleukin 1 beta secreted (PBMCs plus Granulocytes; donor F173, 24 h, 0.5 μM DBT): 165 ± 13 pg/mL
- Interleukin 1 beta secreted (PBMCs plus Granulocytes; donor F173, 24 h, 1 μM DBT): 632 ± 19 pg/mL
- Interleukin 1 beta secreted (PBMCs plus Granulocytes; donor F173, 24 h, 2.5 μM DBT): 287 ± 22 pg/mL
- Interleukin 1 beta secreted (PBMCs plus Granulocytes; donor F173, 24 h, 5 μM DBT): 140 ± 10 pg/mL
- Interleukin 1 beta secreted (PBMCs plus Granulocytes; donor F173, 48 h, 0.05 μM DBT): 57 ± 35 pg/mL
- Interleukin 1 beta secreted (PBMCs plus Granulocytes; donor F173, 48 h, 0.1 μM DBT): 17 ± 2 pg/mL
- Interleukin 1 beta secreted (PBMCs plus Granulocytes; donor F173, 48 h, 0.25 μM DBT): 42 ± 6 pg/mL
- Interleukin 1 beta secreted (PBMCs plus Granulocytes; donor F173, 48 h, 0.5 μM DBT): 32 ± 1 pg/mL
- Interleukin 1 beta secreted (PBMCs plus Granulocytes; donor F173, 48 h, 1 μM DBT): 160 ± 2 pg/mL
- Interleukin 1 beta secreted (PBMCs plus Granulocytes; donor F173, 48 h, 2.5 μM DBT): 124 ± 3 pg/mL
- Interleukin 1 beta secreted (PBMCs plus Granulocytes; donor F173, 48 h, 5 μM DBT): 63 ± 1 pg/mL
- average of the maximum fold increase in IL-β secretion (PBMCs plus Granulocytes; PBMCs+granulocytes, 24 h, across donors): 3.8 fold
- fold increase in IL-1β secretion (PBMCs plus Granulocytes; PBMCs+granulocytes, donor F159, 24 h, 0.25 μM DBT): 1.9 fold
- fold increase in IL-1β secretion (PBMCs plus Granulocytes; PBMCs+granulocytes, donor F159, 24 h, 0.5 μM DBT): 1.8 fold
- fold increase in IL-1β secretion (PBMCs plus Granulocytes; PBMCs+granulocytes, donor F159, 24 h, 1 μM DBT): 1.8 fold
- fold increase in IL-1β secretion (PBMCs plus Granulocytes; PBMCs+granulocytes, donor F159, 48 h, 0.25 μM DBT): 35 fold
- fold increase in IL-1β secretion (PBMCs plus Granulocytes; PBMCs+granulocytes, donor F159, 48 h, 0.5 μM DBT): 56 fold
- fold increase in IL-1β secretion (PBMCs plus Granulocytes; PBMCs+granulocytes, donor F159, 48 h, 1 μM DBT): 77 fold
